Reference: ChEMBL document CHEMBL1221348, “1,2,3-triazole analogs of combretastatin A-4 as potential microtubule-binding agents” (Bioorg Med Chem, 2010)

Columns and labels:
K562 = assay: Cytotoxicity against human K562 cells after 5 days by MTT assay; format: functional, cell-based; details: K562, 120 h
Procedure, shortened: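 K562 human chronic myelogenous leukemia cells were grown in antibiotic-free RPMI with 10% v/v FCS and plated at 40,000 cells/mL. Drug was dissolved in DMSO and serially diluted in medium, with a drug-free control. Plates were incubated 5 days at 37 °C in 5% CO2. MTT was added for 3 h and the formazan dissolved in DMSO. OD was read at 540 and 690 nm to derive the growth-inhibitory dose.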

Tubulin = Tubulin (Sus scrofa, UniProt P02554+P02550); assay: Inhibition of pig tubulin polymerization; format: protein assay
Procedure, shortened: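 Porcine brain tubulin (11 mg/mL stock) was used in Mes buffer (0.1 M Mes, 1 mM EGTA, 0.5 mM MgCl2, pH 6.6) with GTP (5 mM stock) and drug in DMSO. The plate was prechilled 30 min at 4 °C. Absorbance at 350 nm was recorded at ambient temperature for 60 min against buffer+drug blanks. IC50 was taken graphically as percent of untreated control assembly.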

COc1ccc(Cn2cc(-c3cc(OC)c(OC)c(OC)c3)nn2)cc1
IC50 (K562): > 10 µM

COc1ccc(-n2cc(-c3cc(OC)c(OC)c(OC)c3)nn2)cc1O
IC50 (Tubulin): > 20 µM
IC50 (K562): 3.2 µM

COc1ccc(Cn2cc(-c3cc(OC)c(OC)c(OC)c3)nn2)cc1O
IC50 (K562): > 10 µM

COc1ccc(Cn2nncc2-c2cc(OC)c(OC)c(OC)c2)cc1Br
IC50 (K562): > 10 µM

COc1ccc(-c2cn(-c3cc(OC)c(OC)c(OC)c3)nn2)cc1[N+](=O)[O-]
IC50 (K562): > 10 µM

COc1ccc(-n2cc(-c3cc(OC)c(OC)c(OC)c3)nn2)cc1N
IC50 (K562): > 10 µM

COc1ccc(Cn2nncc2-c2cc(OC)c(OC)c(OC)c2)cc1O
IC50 (K562): 1.83 µM

COc1ccc(-n2cc(-c3cc(OC)c(OC)c(OC)c3)nn2)cc1
IC50 (K562): > 10 µM

COc1ccc(Cn2nncc2-c2cc(OC)c(OC)c(OC)c2)cc1
IC50 (K562): 8.66 µM

COc1ccc(Cn2cc(-c3cc(OC)c(OC)c(OC)c3)nn2)cc1[N+](=O)[O-]
IC50 (K562): > 10 µM

COc1ccc(-c2cn(Cc3cc(OC)c(OC)c(OC)c3)nn2)cc1
IC50 (K562): > 10 µM

COc1ccc(-c2cnnn2Cc2cc(OC)c(OC)c(OC)c2)cc1O
IC50 (K562): 0.53 µM

COc1ccc(-c2cn(Cc3cc(OC)c(OC)c(OC)c3)nn2)cc1Br
IC50 (K562): > 10 µM

COc1ccc(Cn2cc(-c3cc(OC)c(OC)c(OC)c3)nn2)cc1N
IC50 (K562): > 10 µM

COc1ccc(-c2cn(-c3cc(OC)c(OC)c(OC)c3)nn2)cc1Br
IC50 (K562): > 10 µM

COc1ccc(-c2cn(-c3cc(OC)c(OC)c(OC)c3)nn2)cc1O
IC50 (K562): > 10 µM

COc1ccc(Cn2nncc2-c2cc(OC)c(OC)c(OC)c2)cc1N
IC50 (Tubulin): > 20 µM
IC50 (K562): 0.73 µM

COc1ccc(-c2cn(-c3cc(OC)c(OC)c(OC)c3)nn2)cc1N
IC50 (Tubulin): > 20 µM

COc1ccc(-n2cc(-c3cc(OC)c(OC)c(OC)c3)nn2)cc1Br
IC50 (K562): > 10 µM

COc1ccc(-n2cc(-c3cc(OC)c(OC)c(OC)c3)nn2)cc1[N+](=O)[O-]
IC50 (K562): > 10 µM

COc1ccc(-c2cnnn2Cc2cc(OC)c(OC)c(OC)c2)cc1[N+](=O)[O-]
IC50 (K562): > 10 µM

COc1ccc(-c2cn(Cc3cc(OC)c(OC)c(OC)c3)nn2)cc1O
IC50 (K562): > 10 µM

COc1ccc(-c2cnnn2Cc2cc(OC)c(OC)c(OC)c2)cc1N
IC50 (Tubulin): > 20 µM
IC50 (K562): 0.38 µM

COc1ccc(-c2cn(-c3cc(OC)c(OC)c(OC)c3)nn2)cc1
IC50 (K562): > 10 µM

COc1ccc(Cn2nncc2-c2cc(OC)c(OC)c(OC)c2)cc1[N+](=O)[O-]
IC50 (K562): > 10 µM

COc1ccc(Cn2cc(-c3cc(OC)c(OC)c(OC)c3)nn2)cc1Br
IC50 (K562): > 10 µM

COc1ccc(-c2cnnn2Cc2cc(OC)c(OC)c(OC)c2)cc1Br
IC50 (K562): > 10 µM

COc1ccc(-c2cn(Cc3cc(OC)c(OC)c(OC)c3)nn2)cc1N
IC50 (K562): > 10 µM

COc1ccc(-c2cn(Cc3cc(OC)c(OC)c(OC)c3)nn2)cc1[N+](=O)[O-]
IC50 (K562): > 10 µM

COc1ccc(-c2cnnn2Cc2cc(OC)c(OC)c(OC)c2)cc1
IC50 (K562): 5.56 µM
